Measured values as given in ChEMBL document CHEMBL1155725, “Antimicrobial cuparene-type sesquiterpenes, enokipodins C and D, from a mycelial culture of Flammulina velutipes” (2001).
Active and inactive are the calls of the source. The calls are words filed in the database; no cut-off is given here.

Legend:
Bacillus subtilis [1] = test: Antimicrobial activity against Bacillus subtilis LMA0011 at 25 ug/8 mm disk after 18 hrs by paper disk method; assay type: functional
Procedure, shortened: (§1)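 Disk diffusion: 25 or 50 µg sample in acetone (20 µL) on air-dried 8 mm paper disk, placed on agar seeded with organism; plates held overnight at 4 °C for diffusion, then 37 °C for 18 h. Read-out: diameter of clear inhibition zone; triplicate.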

Bacillus subtilis [2] = test: Antimicrobial activity against Bacillus subtilis LMA0011 at 50 ug/8 mm disk after 18 hrs by paper disk method; assay type: functional; procedure, shortened: as §1
Staphylococcus aureus [3] = test: Antimicrobial activity against Staphylococcus aureus AHU1142 at 25 ug/8 mm disk after 18 hrs by paper disk method; assay type: functional; procedure, shortened: as §1
Staphylococcus aureus [4] = test: Antimicrobial activity against Staphylococcus aureus AHU1142 at 50 ug/8 mm disk after 18 hrs by paper disk method; assay type: functional; procedure, shortened: as §1
Escherichia coli [5] = test: Antimicrobial activity against Escherichia coli AHU1714 at 25 ug/8 mm disk after 18 hrs by paper disk method; assay type: functional; procedure, shortened: as §1
Escherichia coli [6] = test: Antimicrobial activity against Escherichia coli AHU1714 at 50 ug/8 mm disk after 18 hrs by paper disk method; assay type: functional; procedure, shortened: as §1
Pseudomonas fluorescens [7] = test: Antimicrobial activity against Pseudomonas fluorescens AHU1719 at 25 ug/8 mm disk after 18 hrs by paper disk method; assay type: functional; procedure, shortened: as §1
Pseudomonas fluorescens [8] = test: Antimicrobial activity against Pseudomonas fluorescens AHU1719 at 50 ug/8 mm disk after 18 hrs by paper disk method; assay type: functional; procedure, shortened: as §1
Cladosporium herbarum = test: Antifungal activity against Cladosporium herbarum AHU9262 after 3 days by TLC plate assay; assay type: functional, organism-based
Procedure, shortened: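 TLC bioautography: EtOAc extract of culture filtrate (equivalent to 0.25 mL medium) developed in CHCl3–MeOH 25:1, sprayed with C. herbarum spore suspension, incubated 25 °C under humid conditions for 3 days; inhibitory zones matched to UV 254 nm spots.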

Bacillus subtilis [9] = test: Antimicrobial activity against Bacillus subtilis LMA0011 at 12.5 ug/8 mm disk after 18 hrs by paper disk method; assay type: functional
Procedure, shortened: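 Positive-control disk diffusion: pentachlorophenol 12.5 µg on 8 mm paper disk on seeded agar; overnight at 4 °C, then 37 °C for 18 h; clear inhibition-zone diameter measured; triplicate.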

Row | Compound | inhibition zone (IZ) (Bacillus subtilis [1]) [mm] | inhibition zone (IZ) (Bacillus subtilis [2]) [mm] | inhibition zone (IZ) (Staphylococcus aureus [3]) [mm] | inhibition zone (IZ) (Staphylococcus aureus [4]) [mm] | inhibition zone (IZ) (Escherichia coli [5]) [mm] | inhibition zone (IZ) (Escherichia coli [6]) [mm] | inhibition zone (IZ) (Pseudomonas fluorescens [7]) [mm] | inhibition zone (IZ) (Pseudomonas fluorescens [8]) [mm] | Activity (Cladosporium herbarum) | inhibition zone (IZ) (Bacillus subtilis [9]) [mm]
1 | Cc1cc2c(cc1O)[C@@]1(C)CC[C@@](O)(O2)C1(C)C [ENOKIPODIN A] | 28 | 32.6 | 19.2 | 25.2 | 0 | 0 | 0 | 0 | Active | –
2 | CC1=CC(=O)C([C@@]2(C)CCC(=O)C2(C)C)=CC1=O [ENOKIPODIN B] | 17 | 21 | 0 | 14 | 0 | 0 | – | – | Active | –
3 | Cc1cc2c(cc1O)[C@@]1(C)[C@H](O)C[C@@](O)(O2)C1(C)C [ENOKIPODIN C] | 20 | 26 | 18 | 21.2 | 0 | 0 | 0 | 0 | Active | –
4 | CC1=CC(=O)C([C@@]2(C)[C@H](O)CC(=O)C2(C)C)=CC1=O [ENOKIPODIN D] | 11 | 16 | 0 | 11.6 | 0 | 0 | – | – | Active | –
5 | Oc1c(Cl)c(Cl)c(Cl)c(Cl)c1Cl [PENTACHLOROPHENOL] | 31 | – | – | – | – | – | – | – | – | 26.6
